Measurements gathered from unrelated publications.
Each line is one published result; the experiments were not run side by side.
Target: Fibroblast growth factor receptor 4 (FGFR4, Homo sapiens, UniProt P22455)

Compound	assay	setting	quantity	result
N#CC1(c2ccccn2)CCN(Cc2cc(C(=O)O)c(=O)n3ccccc23)CC1	cell-free assay, competition with immobilised ligand	1 µM	remaining binding	100%
C#Cc1n[nH]c2c(-c3cn([C@@H](C)c4ccccn4)c(=O)[nH]c3=O)cc(F)cc12	enzyme activity, inhibitor	0.1 µM	inhibition	7.2%
Cn1cc(-c2cc(F)cc(N3CCn4c(cc5c4CCCC5)C3=O)c2CO)cc(Nc2ccc(N3CCN(C4COC4)CC3)cn2)c1=O	enzyme activity, inhibitor	0.1 µM	inhibition	2%
COCc1c(-c2cc3cc(C)cc(OC)c3s2)c2c(N)ncnn2c1CN1CCNC(=O)C1	cell-free assay, competition with immobilised ligand	1 µM	inhibition	99.9%
COc1ncccc1-c1cnn2ccc(N3CCN(C(=O)OC(C)C)CC3)nc12	binding, competition with immobilised ligand	1 µM	remaining binding	60%
COc1cc(Nc2ncc(F)c(Nc3ccc4c(n3)NC(=O)C(C)(C)O4)n2)cc(OC)c1OC	binding, competition with immobilised ligand	10 µM	inhibition	97%
Nc1ncc(-c2nc(N3CCOCC3)nc(N3CCOCC3)n2)c(C(F)F)n1	cell-free assay, competition with immobilised ligand	10 µM	remaining binding	100%
CC(C)(C)c1cc(C=C(C#N)C#N)cc(Br)c1O	enzyme activity, inhibitor	0.5 µM	remaining activity	98%
C#Cc1n[nH]c2c(-c3cn([C@@H](C)c4ccccc4)c(=O)[nH]c3=O)cc(F)cc12	enzyme activity, inhibitor	0.1 µM	inhibition	0%
O=c1[nH]c2ccccc2n1C1CCN(Cc2ccc(-c3[nH]c4cc5ncnc5cc4nc3-c3ccccc3)cc2)CC1	cell-free assay	0.5 µM	remaining signal	97.2%
Cn1cncc1[C@](O)(COc1ccc(C#N)cc1-c1ccc(OC(F)(F)F)cc1)c1ccc(C#N)cc1	cell-free assay, competition with immobilised ligand	1 µM	remaining binding	100%
Cn1cc(-c2cccc(N3CCc4c(sc5c4CC(C)(C)C5)C3=O)c2CO)cc(Nc2ccncn2)c1=O	enzyme activity, inhibitor	1 µM	inhibition	-2%
Cc1nn(C)cc1-c1nc2c(N3CCN(Cc4ccc(Cl)cc4)CC3)c(Cl)cnc2[nH]1	binding, competition with immobilised ligand	1 µM	remaining binding	68%
